# Measured values as given in ChEMBL document CHEMBL1124929, “Indolo[2,1-a]isoquinolines. Syntheses, steroid hormone receptor binding affinities, and cytostatic activity” (1990).
# Columns and labels:
# [1] = species on record: Bos taurus; experiment: Relative binding affinity(RBA) as ratio of progesterone and compound required to displace [3H]-org 2058 binding to Progesterone receptor by 50%
# Outline: (§1)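 Receptor source was calf uterine cytosol (105000g supernatant, 3 mg/mL protein in assay). Buffers were Tris/EDTA pH 7.4, with NaN₃ for ER, molybdate/glycerol for AR, and sucrose for PR. Tracers were 1 nM [³H]estradiol, [³H]mibolerone or [³H]Org 2058. Incubation was at 0–4 °C for 16 h (ER) or 2 h (AR, PR), with 4–6 competitor concentrations. Nonspecific binding used 2 µM of the unlabeled hormone. Separation was by dextran-coated charcoal. RBA is the ratio of IC50 values for hormone and compound ×100, mean of two triplicate experiments.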
# [2] = target: T1, Androgen Receptor (Bos taurus) (UniProt Q5EM59); experiment: Relative binding affinity(RBA) for 50% displacement of [3H]mibolerone from Androgen receptor compared to testorone; outline: as §1
# T1 sequence (whole entry): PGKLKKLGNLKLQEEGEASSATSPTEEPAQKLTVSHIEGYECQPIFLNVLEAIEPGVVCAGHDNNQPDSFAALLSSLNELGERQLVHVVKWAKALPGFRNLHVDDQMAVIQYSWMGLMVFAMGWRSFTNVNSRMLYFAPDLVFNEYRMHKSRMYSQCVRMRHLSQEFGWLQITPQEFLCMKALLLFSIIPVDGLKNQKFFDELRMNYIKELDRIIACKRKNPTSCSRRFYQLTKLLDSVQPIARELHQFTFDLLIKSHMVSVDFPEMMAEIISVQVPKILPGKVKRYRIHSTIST
# [3] = target: Estrogen receptor (Bos taurus) (UniProt Q9XSB5+P49884); experiment: Relative binding affinity(RBA) for 50% displacement of [3H]-estradiol from Estrogen receptor compared to 17-beta-estradiol; format: protein assay; outline: as §1
RBA [1],RBA [2],RBA [3],Structure (SMILES)
0.01,0.2,0.16,CC(=O)Oc1ccc2c(c1)CCn1c-2cc2ccc(OC(C)=O)cc21
,< 0.01,0.01,CC(=O)Oc1ccc2c(c1)CCn1c-2cc2cc(OC(C)=O)c(OC(C)=O)cc21
,< 0.01,0.05,CC(=O)Oc1ccc2cc3n(c2c1)CCc1cc(OC(C)=O)c(OC(C)=O)cc1-3
